Experimental findings from paper PMC6350648 (Drug Design, Development and Therapy, 2019) are described below.

For series [1], the system named is Staphylococcus aureus (NCTC10788). As to the kind of experiment: MIC/MBC broth-dilution assay. As to conditions: S. aureus NCTC10788, MHB pH 7.4, 512 to 1 µM twofold, 1% DMSO. It counts as cell-based. Summed up:
(§1)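 Broth dilution was run in Mueller Hinton Broth, pH 7.4, with peptide at final 512 to 1 µM in twofold steps. Peptide stocks were in DMSO, giving final 1% (v/v) DMSO, also used alone as vehicle control. Controls were culture without peptide for growth and fresh MHB as blank. Positive controls were 5 mg/L vancomycin (S. aureus, MRSA, E. faecalis) and 5 mg/L amphotericin B (C. albicans). Five independent experiments were run.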

In series [2] the test system is Escherichia coli (NCTC10418). As to the kind of experiment: MIC/MBC broth-dilution assay. It is filed as cell-based. To be noted: E. coli NCTC10418, MHB pH 7.4, 512 to 1 µM twofold, 1% DMSO. In short, it runs like this: as §1
Series [3] relates to Candida albicans (NCYC1467). As to the kind of experiment: MIC/MBC broth-dilution assay. As to conditions: C. albicans NCYC1467, MHB pH 7.4, 512 to 1 µM twofold, 1% DMSO. It is filed as cell-based. In short, it runs like this: as §1
Series [4] deals with methicillin-resistant S. aureus (MRSA) (NCTC12493). Description: MIC/MBC broth-dilution assay. To be noted: MHB pH 7.4, 512 to 1 µM twofold, 1% DMSO. It counts as cell-based, Staphylococcus aureus. In short, it runs like this:
as §1

For series [5], the system named is Enterococcus faecalis (NCTC12697). As to the kind of experiment: MIC/MBC broth-dilution assay. It is filed as cell-based. As to conditions: E. faecalis NCTC12697, MHB pH 7.4, 512 to 1 µM twofold, 1% DMSO. Summed up: as §1
Another series deals with horse erythrocytes. As to the kind of experiment: Hemolysis assay. It counts as cell-based. To be noted: peptides in PBS, 512 to 1 µM, 1% Triton-X100 = 100%. In short, it runs like this: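 Horse erythrocytes were exposed to peptide in PBS at 512 to 1 µM. Erythrocytes in PBS defined 0% hemolysis and 1% (v/v) Triton X-100 defined 100%. HC50 (µM) was the concentration giving half-maximal hemolysis. Values are the mean with standard error from five independent experiments.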

Another series relates to MDA-MB-435S cells. Description: MTT assay. It is filed as cell-based, human. To be noted: MB435s (MDA-MB-435S); peptides in serum-free medium. Summed up:
(§2)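 For MTT viability, MDA-MB-435S, U251MG, HCT116 and MCF-7 were grown in DMEM, and NCI-H157 and PC-3 in RPMI 1640. All media had 10% FBS and 1% penicillin–streptomycin. Peptides were diluted in serum-free medium. Untreated cells defined 100% viability, and LD50 was the median lethal dose. Values are the mean with standard error from five independent experiments.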
For orientation: Tetrazolium assays rely on reduction of a dye to a coloured formazan, in cell work by metabolically active cells.

The test system of a further series is NCI-H157 cells. As to the kind of experiment: MTT assay. It counts as cell-based, human. As to conditions: peptides in serum-free medium. In short, it runs like this:
as §2

In a further series the test system is PC-3 cells. Description: MTT assay. It counts as cell-based, human. As to conditions: peptides in serum-free medium. In short, it runs like this: as §2
For the next series, the system named is U251MG cells. Description: MTT assay. To be noted: peptides in serum-free medium. It is filed as cell-based, human. Summed up: as §2
For a further series, the system named is HCT116 cells. Description: MTT assay. It is filed as cell-based, human. To be noted: peptides in serum-free medium. Summed up: as §2
Series [6] has as its system MCF-7 cells. As to the kind of experiment: MTT assay. It counts as cell-based, human. As to conditions: peptides in serum-free medium. In short, it runs like this:
as §2

In series [7] the test system is MCF-7 cells. It counts as cell-based, human. As to conditions: MCF-7, 10 µM peptide; 100% = 1% TritonX-100; five replicates.
Series [8] concerns selected human cancer cell lines. As to the kind of experiment: MTT assay, all cancer cell lines examined. It counts as cell-based. As to conditions: all six cancer cell lines. In short, it runs like this: as §2

Broadly, the MIC is the lowest concentration that inhibits growth of the organism. A high value points to a need for much substance.

No end group written: not given here.

Consider “FLSLIPAAISAVSALANHF-NH2 [PSPHa, Phylloseptin-PHa]”, for which the MBC in series [1] was 16 µM; in [2], above 512 µM; in series [3], 32 µM; in [4], 128 µM; in [5] it was above 512 µM. Moreover, the MIC in series [1] was 8 µM; in [2], above 512 µM; in series [3], 32 µM; in series [4] it was 64 µM; in series [5] it was above 512 µM. The “HC50 of hemolysis on erythrocytes” value in the series with horse erythrocytes is 52.17 µM. For the same substance, the “LD50 of MTT assays” value in the series on MDA-MB-435S cells is listed as 28.48 µM; in the series with NCI-H157 cells, 37.61 µM; in the series on PC-3 cells, 37.96 µM; in the series with U251MG cells, 34.67 µM; with HCT116 cells, 36.64 µM; in the series with MCF-7 cells [6], 24.05 µM. For the same substance, the LDH release entry in the series on MCF-7 cells [7] is “not as potent as PSPHa2–5”.

Consider FLSLIPKAISAISALANHF-NH2 [PSPHa2], for which the MBC in series [1] stood at 4 µM; in [2], 128 µM; in [3], 16 µM; in series [4] it was 32 µM; in series [5] it was 64 µM. Besides, the MIC in series [1] was determined as 4 µM; in series [2], 64 µM; in series [3] it was 8 µM; in series [4], 16 µM; in series [5] it was 64 µM. In addition, the “HC50 of hemolysis on erythrocytes” value in the series on horse erythrocytes came to 34.86 µM. Also, the “LD50 of MTT assays” value came out at 19.56 µM with MDA-MB-435S cells; 35.34 µM in the series with NCI-H157 cells; 35.11 µM in the series on PC-3 cells; 36.46 µM in the series with U251MG cells; 37.4 µM in the series on HCT116 cells; 26.49 µM in the series with MCF-7 cells [6].

As to FLSLIPKAISAISALINHF-NH2 [PSPHa3], the MBC in [1] was 2 µM; in [2], above 512 µM; in series [3], 4 µM; in series [4] it was 32 µM; in [5], 32 µM. Moreover, the minimum inhibitory concentration (MIC) in [1] is 2 µM; in series [2], above 512 µM; in [3], 4 µM; in series [4] it was 32 µM; in series [5], 32 µM. Also, the “HC50 of hemolysis on erythrocytes” value in the series with horse erythrocytes is 9.266 µM. Moreover, the “LD50 of MTT assays” value turned out to be 3.994 µM in the series on MDA-MB-435S cells; 2.865 µM in the series on NCI-H157 cells; 9.164 µM with PC-3 cells; 10.85 µM in the series on U251MG cells; 11.71 µM with HCT116 cells; 10.48 µM in the series with MCF-7 cells [6].

For the substance FLSLIPKAISAVSALANHF-NH2 [PSPHa1], the MBC was 8 µM in [1]; 128 µM in [2]; 32 µM in series [3]; 32 µM in series [4]; 32 µM in series [5]. In addition, the minimum inhibitory concentration (MIC) in [1] worked out at 8 µM; in series [2], 128 µM; in series [3], 16 µM; in series [4], 16 µM; in series [5], 32 µM. Besides, the “HC50 of hemolysis on erythrocytes” value in the series on horse erythrocytes is recorded as 197.7 µM. For the same substance, the “LD50 of MTT assays” value in the series on MDA-MB-435S cells is recorded as 32.41 µM; in the series with NCI-H157 cells it was 41.73 µM; in the series with PC-3 cells, 32.89 µM; with U251MG cells, 33.65 µM; in the series on HCT116 cells, 35.16 µM; in the series on MCF-7 cells [6], 45.69 µM. In addition, in the series with MCF-7 cells [7], the LDH release result is given as “lowest degree of LDH release”.

On to FLSLIPKIISAISALIKHF-NH2 [PSPHa5], for which the MBC in series [1] was 2 µM; in series [2] it was above 512 µM; in series [3], 128 µM; in series [4], 128 µM; in series [5], 32 µM. The MIC in series [1] was 2 µM; in [2], above 512 µM; in series [3], 32 µM; in series [4] it was 64 µM; in [5], 16 µM. Besides, the “HC50 of hemolysis on erythrocytes” value with horse erythrocytes is given as 1.074 µM. The “LD50 of MTT assays” value is recorded as 3.553 µM with MDA-MB-435S cells; 3.614 µM with NCI-H157 cells; 4.256 µM in the series with PC-3 cells; 4.059 µM in the series on U251MG cells; 4.421 µM in the series on HCT116 cells; 3.753 µM in the series on MCF-7 cells [6]. In addition, the “LD50 (MTT) for all the cell lines examined” value in [8] is on record as below 5 µM.

With FLSLIPKIISAISALINHF-NH2 [PSPHa4], the MBC is 2 µM in series [1]; above 512 µM in series [2]; 128 µM in series [3]; 256 µM in series [4]; 64 µM in series [5]. Also, the MIC in [1] was 2 µM; in series [2], above 512 µM; in series [3], 32 µM; in series [4], 128 µM; in [5], 32 µM. In addition, the “HC50 of hemolysis on erythrocytes” value in the series on horse erythrocytes is recorded as 2.766 µM. The “LD50 of MTT assays” value in the series with MDA-MB-435S cells amounted to 4.802 µM; with NCI-H157 cells, 2.265 µM; in the series on PC-3 cells, 9.35 µM; with U251MG cells, 9.547 µM; with HCT116 cells it was 6.779 µM; in the series with MCF-7 cells [6] it was 15.01 µM.
